Measurements from ChEMBL document CHEMBL1124189, “2-(2-Aryl-2-oxoethylidene)-1,2,3,4-tetrahydropyridines. Novel isomers of 1,4-dihydropyridine calcium channel blockers” (J Med Chem, 1988).

Key:
[1] = target: Voltage-gated L-type calcium channel (Rattus norvegicus, UniProt P22002+Q02485+P27732); experiment: Inhibition of [3H]nitrendipine binding to calcium channels in the rat brain.; format: tissue-based
[2] = tested on: Rattus norvegicus; experiment: Concentration required to produce 25% increase in intraventricular pressure(LV dp/dt); format: functional, Cardiac ventricle
Method in brief: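 Isolated perfused male rat heart (400–600 g; pentobarbital 50 mg/kg ip, heparin 2000 units ip), Krebs-Henseleit bicarbonate buffer at constant 70 mmHg, 37 °C, spontaneous beating; LV dP/dt expressed as percent change from control; concentration giving a 25% increase (or decrease) in LV dP/dt determined graphically, minimum two hearts.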

[3] = species on record: Rattus norvegicus; experiment: Concentration required to produce 25% increase in coronary flow; format: functional
Method in brief: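 Langendorff isolated hearts from male rats (400–600 g), pentobarbital 50 mg/kg ip anesthesia, heparin 2000 units ip; retrograde aortic perfusion with modified Krebs-Henseleit bicarbonate buffer, about 15 mL/min for 2–3 min, then constant 70 mmHg pressure, 37 °C; spontaneously beating. Coronary flow taken as percent change from control; EC25 (25% increase) read graphically from at least two hearts.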

[4] = species on record: Oryctolagus cuniculus; experiment: The compound was tested for inhibition of potassium depolarized Rabbit aorta; format: functional

Row | SMILES | IC50 [1] [nM] | IC50 [4] [nM] | EC25 [2] [nM] | EC25 [3] [nM]
1 | CCOC(=O)[C@@H]1/C(=C/C(=O)c2ccccc2)N=C(C)/C(=C(/O)OCC)[C@H]1c1ccccc1[N+](=O)[O-] | 31.1 | 17000 | 2200 | 100
2 | CCOC(=O)CC1=NC(C)=C(C#N)C(c2ccccc2C(F)(F)F)/C1=C(\O)OCC (configuration not stated) | 149.6 | – | – | –
3 | CCOC(=O)C1=C(C)N=C(/C=C(\O)c2ccccc2)[C@@H](C(=O)OCC)[C@@H]1c1ccccc1 | 912.8 | – | 500 | 200
4 | CCOC(=O)[C@@H]1C(/C=C(\O)c2ccccc2)=NC(C)=C([N+](=O)[O-])[C@H]1c1ccccc1C(F)(F)F | 335.8 | – | >300 | 100
5 | CCOC(=O)[C@@H]1C(/C=C(\O)c2ccccc2)=NC2=C(C(=O)CCC2)[C@H]1c1ccccc1C(F)(F)F | > 1000 | – | 1500 | 1400
6 | CCOC(=O)[C@@H]1/C(=C/C(=O)c2ccccc2)N=C(C)/C(=C(/O)OCC)[C@H]1c1cccc(Cl)c1Cl | 27.7 | – | >300 | 200
7 | CCO/C(O)=C1C(C)=N/C(=C\C(=O)c2ccccc2)[C@@H](C(=O)c2ccccc2)[C@@H]\1c1ccccc1C(F)(F)F | 591.4 | – | 1200 | 380
8 | CCOC(=O)[C@@H]1/C(=C/C(=O)c2ccc(N(C)C)cc2)N=C(C)/C(=C(/O)OCC)[C@H]1c1ccccc1C(F)(F)F | 31.7 | 2700 | >300 | 200
9 | CCOC(=O)CC1=C(C(=O)OCC)C(c2ccccc2C(F)(F)F)/C(=C(\O)OCC)C(C)=N1 (configuration not stated) | 20 | – | – | –
10 | CC1=C([N+](=O)[O-])[C@@H](c2ccccc2C(F)(F)F)[C@H](C(=O)c2ccccc2)C(/C=C(\O)c2ccccc2)=N1 | > 1000 | – | – | –
11 | CCOC(=O)C1C(/C=C(\O)c2ccccc2)=NC(C)=C(C#N)C1c1ccccc1C(F)(F)F (configuration not stated) | 1021 | – | 3000 | 300
12 | COC(=O)C1=C(C)NC(C)=C(C(=O)OC)C1c1ccccc1[N+](=O)[O-] [NIFEDIPINE] | – | 200 | 300 | 10

More lines, main results first:

Row | IC50 [1] [nM] | IC50 [4] [nM] | SMILES | EC25 [2] [nM] | EC25 [3] [nM]
13 | > 1000 | – | CCOC(=O)[C@@H]1C(C2=C(O)c3ccccc3CC2)=NC(C)=C(C#N)[C@H]1c1ccccc1C(F)(F)F | >1000 | 1000
14 | > 1000 | – | CCOC(=O)C1=C(C)N=C(C2=C(O)c3ccccc3CC2)[C@@H](C(=O)OCC)[C@@H]1c1ccccc1C(F)(F)F | – | –
15 | 162.5 | – | CCOC(=O)[C@@H]1/C(=C/C(=O)c2ccc(Cl)cc2)N=C(C)/C(=C(/O)OCC)[C@H]1c1ccccc1C(F)(F)F | <100 | <100
16 | 346.9 | – | CCOC(=O)C1=C(C)N=C(/C=C(\O)OCC)C(C(=O)OCC)C1c1ccccc1C(F)(F)F (configuration not stated) | >300 | <100
17 | > 1000 | – | CCOC(=O)[C@@H]1/C(=C/C(=O)c2ccccc2Cl)N=C(C)/C(=C(/O)OCC)[C@H]1c1ccccc1C(F)(F)F | – | –
18 | 413.7 | – | CCOC(=O)[C@@H]1/C(=C/C(=O)c2ccc(C)cc2)N=C(C)/C(=C(/O)OCC)[C@H]1c1ccccc1C(F)(F)F | >300 | 130
19 | 296.9 | – | CCOC(=O)[C@@H]1/C(=C/C(=O)c2ccccc2)N=C(C)/C(=C(/O)OCC)[C@H]1c1ccccc1C(F)(F)F | >3000 | <100
20 | 25.5 | 3100 | CCOC(=O)[C@@H]1/C(=C/C(=O)c2ccncc2)N=C(C)/C(=C(/O)OCC)[C@H]1c1ccccc1C(F)(F)F | >300 | 30
21 | 116.7 | 150000 | CCOC(=O)[C@@H]1/C(=C/C(=O)c2ccc(F)cc2)N=C(C)/C(=C(/O)OCC)[C@H]1c1ccccc1C(F)(F)F | >300 | 300
